Measured values as given in ChEMBL document CHEMBL1123129, “Hypolipidemic activity of indan-1,3-dione derivatives in rodents” (J Med Chem, 1985).

Assays:
Type in all cases: functional
Mus musculus [1] = experiment: Hypolipidemic activity in CF1 male mice at a dose of 20 mg/kg per day, serum cholesterol measured on the 9th day
Procedure, shortened: (§1)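 CF1 male mice (~30 g) were given 20 mg/kg per day ip at 11:00 a.m.; N = 6 per group. Tail-vein serum was collected in nonheparinized microcapillaries. Cholesterol was measured on days 9 and 16 by modified Liebermann–Burchard on duplicate 25 µL samples. Triglyceride was measured on day 16 in a separate group, duplicate 50 µL. Values are % control ± SD; Student's t test.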

Mus musculus [2] = experiment: Compound was evaluated for the hypolipidemic activity in CF1 male mice at a dose of 20 mg/kg per day intraperitoneally for serum cholesterol at 16th day.; settings: route intraperitoneal
Procedure, shortened: (§2)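 CF1 male mice (~30 g) were dosed ip daily. Tail-vein blood was collected on day 9 and day 16 between 8:00 and 9:30 a.m. Serum cholesterol was measured by modified Liebermann–Burchard on duplicate 25-µL samples. Triglyceride was measured on day 16 in a separate group, duplicate 50-µL samples. Values are % control, mean ± SD, N = 6; Student's t test.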

Mus musculus [3] = experiment: Compound was evaluated for the hypolipidemic activity in CF1 male mice at a dose of 20 mg/kg per day intraperitoneally for serum triglyceride at 16th day.; settings: route intraperitoneal; procedure, shortened: as §2
Mus musculus [4] = experiment: Hypolipidemic activity in CF1 male mice at a dose of 20 mg/kg per day, serum cholesterol measured on the 16th day; procedure, shortened: as §1
Mus musculus [5] = experiment: Hypolipidemic activity in CF1 male mice at a dose of 20 mg/kg per day, serum triglyceride measured on the 16th day; procedure, shortened: as §1
Mus musculus [6] = experiment: Compound was evaluated for the hypolipidemic activity in CF1 male mice at a dose of 20 mg/kg per day intraperitoneally of serum cholesterol at 9th day; settings: route intraperitoneal; in the assay text read “150 mg/kg” for “20 mg/kg”; procedure, shortened: as §2

SMILES | Serum cholesterol, % of control (Mus musculus [1]) | Control (Mus musculus [2]) | Control (Mus musculus [3]) | Serum cholesterol, % of control (Mus musculus [4]) | Serum triglyceride, % of control (Mus musculus [5]) | Control (Mus musculus [6])
O=C(O)c1ccc(C2C(=O)c3ccccc3C2=O)cc1 | 95% | 78% | 95% |  |  | 
O=C1c2ccccc2C(=O)C1c1ccc2ccccc2c1 | 72% |  |  | 66% | 66% | 
O=C1CC(=O)c2ccccc21 | 74% |  |  | 60% | 79% | 
CCOc1ccc(C2C(=O)c3ccccc3C2=O)cc1 | 66% |  |  | 59% | 81% | 
O=C1c2ccccc2C(=O)C1c1c(Cl)cccc1Cl | 71% |  |  | 68% | 61% | 
CCC1C(=O)c2ccccc2C1=O | 63% |  |  | 60% | 63% | 
CC1C(=O)c2ccccc2C1=O | 74% |  |  | 58% | 61% | 
O=C1c2ccccc2C(=O)C1c1ccc(Cl)cc1Cl | 89% |  |  | 73% | 87% | 
CCCCCC1C(=O)c2ccccc2C1=O | 65% |  |  | 64% | 70% | 
O=C1c2ccccc2C(=O)C1c1ccc(Cl)c(Cl)c1 | 93% |  |  | 84% | 89% | 
Cc1ccc(C2C(=O)c3ccccc3C2=O)c(C)c1 | 61% |  |  | 54% | 58% | 
COc1cccc(C2C(=O)c3ccccc3C2=O)c1 | 75% |  |  | 67% | 55% | 
O=C(O)c1ccccc1C1C(=O)c2ccccc2C1=O | 79% | 78% | 52% |  |  | 
CCCCC1C(=O)c2ccccc2C1=O | 74% |  |  | 58% | 63% | 
O=C1c2ccccc2C(=O)C1c1ccc(-c2ccccc2)cc1 | 78% |  |  | 64% | 63% | 
CCCC1C(=O)c2ccccc2C1=O | 68% |  |  | 66% | 52% | 
Cc1ccccc1C1C(=O)c2ccccc2C1=O | 73% |  |  | 69% | 49% | 
COc1ccc(C2C(=O)c3ccccc3C2=O)c(OC)c1 | 89% |  |  | 74% | 87% | 
O=C1c2ccccc2C(=O)C1c1cccc(Cl)c1 | 70% |  |  | 60% | 70% | 
O=C1c2ccccc2C(=O)C1c1ccccc1Cl | 75% |  |  | 56% | 55% | 
COc1ccc(C2C(=O)c3ccccc3C2=O)cc1OC | 75% |  |  | 69% | 66% | 
Cc1ccc(C2C(=O)c3ccccc3C2=O)cc1 | 68% |  |  | 65% | 42% | 
Cc1cccc(C2C(=O)c3ccccc3C2=O)c1 | 75% |  |  | 71% | 51% | 
COc1ccccc1C1C(=O)c2ccccc2C1=O | 79% |  |  | 72% | 48% | 
O=C1c2ccccc2C(=O)C1c1ccc(Br)cc1 [BROMINDIONE] | 72% |  |  | 56% | 66% | 
CCOC(=O)C(C)(C)Oc1ccc(Cl)cc1 [CLOFIBRATE] |  |  |  | 87% | 75% | 88%
O=C1c2ccccc2C(=O)C1c1ccc(Cl)cc1 [CLORINDIONE] | 64% |  |  | 63% | 47% | 
O=C1c2ccccc2C(=O)C1c1ccccc1 [PHENINDIONE] | 64% |  |  | 60% | 60% | 
